According to ChEMBL document CHEMBL1806416, “Synthesis of 2,4-diaryl chromenopyridines and evaluation of their topoisomerase I and II inhibitory activity, cytotoxicity, and structure-activity relationship” (Eur J Med Chem, 2011):

Assays:
HCT-15 = experiment: Cytotoxicity against human HCT15 cells after 2 days; format: functional, cell-based; conditions: HCT-15, 48 h
In short: (§1)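 Cells grown per supplier's instructions, seeded at 2-4 × 10^4 per well and incubated overnight in medium with 10% FBS, 5% CO2, 37 °C. Day 2: medium replaced with graded compound concentrations from DMSO stock (20 mM). Day 4: CCK-8 added for 4 h, absorbance read at 450 nm. Three experiments, each in triplicate, mean ± S.D.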

HeLa = experiment: Cytotoxicity against human HeLa cells after 2 days; format: functional, cell-based; conditions: 48 h; in short: as §1
HL-60 = experiment: Cytotoxicity against human HL60 cells after 2 days; format: functional, cell-based; conditions: HL-60, 48 h; in short: as §1
[1] = target: T1, DNA topoisomerase 1 (Homo sapiens) (UniProt P11387); experiment: Inhibition of human recombinant DNA topoisomerase 1 assessed as inhibition of supercoiled pBR322 DNA relaxation at 100 uM after 30 mins by gel electrophoresis
T1 sequence (whole entry): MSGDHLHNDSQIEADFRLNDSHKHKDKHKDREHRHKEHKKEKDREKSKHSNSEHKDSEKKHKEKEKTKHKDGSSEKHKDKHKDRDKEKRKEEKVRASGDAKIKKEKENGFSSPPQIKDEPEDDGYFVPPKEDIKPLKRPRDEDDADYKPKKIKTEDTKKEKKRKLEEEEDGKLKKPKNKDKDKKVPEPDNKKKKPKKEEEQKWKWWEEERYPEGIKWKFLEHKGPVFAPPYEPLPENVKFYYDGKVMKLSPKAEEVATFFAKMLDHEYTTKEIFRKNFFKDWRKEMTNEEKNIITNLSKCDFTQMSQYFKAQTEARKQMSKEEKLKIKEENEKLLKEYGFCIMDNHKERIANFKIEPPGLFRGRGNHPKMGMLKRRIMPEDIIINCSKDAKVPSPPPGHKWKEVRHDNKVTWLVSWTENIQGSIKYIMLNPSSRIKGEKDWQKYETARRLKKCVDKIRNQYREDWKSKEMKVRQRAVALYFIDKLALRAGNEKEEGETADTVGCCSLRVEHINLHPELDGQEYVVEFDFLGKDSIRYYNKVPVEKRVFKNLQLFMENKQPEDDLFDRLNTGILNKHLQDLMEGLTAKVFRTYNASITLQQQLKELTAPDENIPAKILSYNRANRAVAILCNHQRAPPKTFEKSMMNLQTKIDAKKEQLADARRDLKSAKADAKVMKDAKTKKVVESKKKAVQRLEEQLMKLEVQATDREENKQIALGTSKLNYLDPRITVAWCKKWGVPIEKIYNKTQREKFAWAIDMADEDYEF
In short: (§2)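 100 ng pBR322 with 0.4 units recombinant human topo I, incubated 30 min at 37 °C in 10 mM Tris-HCl pH 7.9, 150 mM NaCl, 0.1% BSA, 1 mM spermidine, 5% glycerol. Stopped with sarcosyl stop solution. Run on 1% agarose in TAE at 15 V for 7 h, stained with ethidium bromide, bands quantified under UV. Three experiments in triplicate.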

[2] = target: DNA topoisomerase 2-alpha (Homo sapiens) (UniProt P11388); experiment: Inhibition of human DNA topoisomerase 2 alpha assessed as inhibition of supercoiled pBR322 DNA relaxation at 100 uM after 30 mins by gel electrophoresis
Sequence of DNA topoisomerase 2-alpha (Homo sapiens) (P11388 whole entry): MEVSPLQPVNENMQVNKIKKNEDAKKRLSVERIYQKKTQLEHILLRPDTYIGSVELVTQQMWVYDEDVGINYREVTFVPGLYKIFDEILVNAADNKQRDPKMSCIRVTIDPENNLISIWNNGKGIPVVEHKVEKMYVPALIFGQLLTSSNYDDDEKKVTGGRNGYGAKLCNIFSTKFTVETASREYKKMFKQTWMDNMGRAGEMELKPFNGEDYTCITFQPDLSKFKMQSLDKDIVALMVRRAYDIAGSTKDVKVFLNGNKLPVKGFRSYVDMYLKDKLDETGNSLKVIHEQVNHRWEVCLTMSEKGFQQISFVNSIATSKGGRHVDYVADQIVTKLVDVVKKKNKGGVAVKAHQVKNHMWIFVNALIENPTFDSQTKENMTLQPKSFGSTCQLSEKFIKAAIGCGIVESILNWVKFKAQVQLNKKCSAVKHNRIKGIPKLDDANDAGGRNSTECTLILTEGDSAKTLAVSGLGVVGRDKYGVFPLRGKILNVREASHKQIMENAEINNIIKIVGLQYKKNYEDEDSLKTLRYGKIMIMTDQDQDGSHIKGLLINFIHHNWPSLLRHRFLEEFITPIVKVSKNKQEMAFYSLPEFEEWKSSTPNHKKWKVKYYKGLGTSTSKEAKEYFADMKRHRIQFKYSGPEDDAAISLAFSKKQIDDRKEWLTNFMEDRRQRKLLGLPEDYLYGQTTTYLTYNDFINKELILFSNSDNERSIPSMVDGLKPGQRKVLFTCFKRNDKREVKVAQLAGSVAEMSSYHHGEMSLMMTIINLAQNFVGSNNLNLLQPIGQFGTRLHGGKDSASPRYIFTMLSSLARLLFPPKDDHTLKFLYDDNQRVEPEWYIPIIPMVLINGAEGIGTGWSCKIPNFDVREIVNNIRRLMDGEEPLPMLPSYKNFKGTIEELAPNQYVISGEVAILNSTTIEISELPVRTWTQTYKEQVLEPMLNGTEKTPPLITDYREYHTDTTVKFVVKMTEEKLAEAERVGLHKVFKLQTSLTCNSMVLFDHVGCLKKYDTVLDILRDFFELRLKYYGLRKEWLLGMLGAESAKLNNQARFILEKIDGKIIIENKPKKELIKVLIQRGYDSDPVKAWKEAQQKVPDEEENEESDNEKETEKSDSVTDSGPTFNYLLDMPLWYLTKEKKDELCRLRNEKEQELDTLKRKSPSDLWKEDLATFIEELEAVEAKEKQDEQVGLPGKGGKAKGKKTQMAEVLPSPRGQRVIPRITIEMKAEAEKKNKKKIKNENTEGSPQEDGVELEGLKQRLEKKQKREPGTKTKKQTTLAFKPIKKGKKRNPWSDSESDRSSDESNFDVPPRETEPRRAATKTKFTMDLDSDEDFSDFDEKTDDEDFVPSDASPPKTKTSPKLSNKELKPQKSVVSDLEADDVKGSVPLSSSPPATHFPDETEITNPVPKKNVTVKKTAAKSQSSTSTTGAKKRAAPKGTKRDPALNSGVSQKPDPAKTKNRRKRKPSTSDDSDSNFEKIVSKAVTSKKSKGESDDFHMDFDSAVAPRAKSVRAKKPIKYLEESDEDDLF
In short: (§3)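 200 ng supercoiled pBR322 with 1 unit human topo IIα, incubated 30 min at 30 °C in 10 mM Tris-HCl pH 7.9, 50 mM NaCl, 5 mM MgCl2, 1 mM EDTA, 1 mM ATP, BSA. Stopped with EDTA. Run on 1% agarose in TAE at 25 V for 4 h, stained with ethidium bromide, supercoiled band quantified under UV. Three experiments in triplicate.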

MDA-MB-231 = experiment: Cytotoxicity against human MDA-MB-231 cells after 2 days; format: functional; in short: as §1
DU-145 = experiment: Cytotoxicity against human DU145 cells after 2 days; format: functional, cell-based; conditions: DU-145, 48 h; in short: as §1
[3] = target: DNA topoisomerase 2-alpha (Homo sapiens) (UniProt P11388); experiment: Inhibition of human DNA topoisomerase 2 alpha assessed as inhibition of supercoiled pBR322 DNA relaxation at 20 uM after 30 mins by gel electrophoresis; in short: as §3
[4] = target: T1, DNA topoisomerase 1 (Homo sapiens); experiment: Inhibition of human recombinant DNA topoisomerase 1 assessed as inhibition of supercoiled pBR322 DNA relaxation at 20 uM after 30 mins by gel electrophoresis; in short: as §2

Structure (SMILES)	IC50 (HCT-15)	IC50 (HeLa)	IC50 (HL-60)	inhibition [1]	inhibition [2]	IC50 (MDA-MB-231)	IC50 (DU-145)	inhibition [3]	inhibition [4]
c1ccc(-c2cc(-c3ccccn3)nc3c2COc2ccccc2-3)cc1	15.6 µM	5 µM	14.5 µM	3.1%	7.2%	11.1 µM	7.6 µM		
c1ccc(-c2cc(-c3ccco3)nc3c2COc2ccccc2-3)cc1	0.4 µM	2.3 µM	1.4 µM	4.9%	28.4%	0.2 µM	0.1 µM		
c1ccc(-c2cc(-c3ccccc3)c3c(n2)-c2ccccc2OC3)cc1	5.1 µM	14.2 µM	18.8 µM	0%	15.4%	1.8 µM	6.9 µM		
COc1cc([C@@H]2c3cc4c(cc3[C@@H](O[C@@H]3O[C@@H]5CO[C@@H](C)O[C@H]5[C@H](O)[C@H]3O)[C@H]3COC(=O)[C@H]23)OCO4)cc(OC)c1O [ETOPOSIDE]						0.7 µM		22.3%	
c1ccc(-c2cc(-c3cccnc3)c3c(n2)-c2ccccc2OC3)nc1	3.3 µM	1.3 µM	> 50 µM	2.6%	8.7%	7.2 µM	4.4 µM		
CC[C@@]1(O)C(=O)OCc2c1cc1n(c2=O)Cc2cc3ccccc3nc2-1 [CAMPTOTHECIN]						0.3 µM			
c1csc(-c2cc(-c3ccoc3)c3c(n2)-c2ccccc2OC3)c1				0%	8.4%				
c1ccc(-c2cc(-c3ccco3)c3c(n2)-c2ccccc2OC3)cc1	12.3 µM	1.4 µM	7.3 µM	0%	11.5%	11.6 µM	18.6 µM		
c1coc(-c2cc(-c3cccs3)c3c(n2)-c2ccccc2OC3)c1				0%	6.8%				
c1ccc(-c2cc(-c3cccs3)c3c(n2)-c2ccccc2OC3)nc1	14 µM	6.2 µM	13.7 µM	48.2%	19.4%	2.4 µM	13.1 µM		4.1%
c1csc(-c2cc(-c3cccs3)c3c(n2)-c2ccccc2OC3)c1				0.7%	7.9%				
c1ccc(-c2cc(-c3ccccn3)c3c(n2)-c2ccccc2OC3)cc1	12.1 µM	2.8 µM	> 50 µM	0%	8.7%	1.9 µM	1.9 µM		
c1ccc(-c2cc(-c3ccsc3)nc3c2COc2ccccc2-3)nc1	8.3 µM	> 50 µM	> 50 µM	3.3%	25.3%	25.8 µM	5 µM	3.2%	
c1ccc(-c2cc(-c3cccs3)c3c(n2)-c2ccccc2OC3)cc1	1.2 µM	16 µM	> 50 µM	0%	10.8%	3.9 µM	2.6 µM		
c1ccc(-c2cc(-c3ccsc3)c3c(n2)-c2ccccc2OC3)cc1	> 50 µM	> 50 µM	> 50 µM	3.7%	17.6%	11.9 µM	> 50 µM		
c1coc(-c2cc(-c3cccs3)nc3c2COc2ccccc2-3)c1				9.2%	14.1%				
c1cncc(-c2cc(-c3ccco3)nc3c2COc2ccccc2-3)c1	0.6 µM	2.2 µM	1.8 µM	41.6%	5.6%	1.1 µM	4.6 µM		15.5%
c1ccc(-c2cc(-c3cccs3)nc3c2COc2ccccc2-3)cc1				5.5%	7.5%				
c1ccc(-c2cc(-c3cccnc3)c3c(n2)-c2ccccc2OC3)cc1				0%	14%				
c1ccc(-c2cc(-c3cccs3)nc3c2COc2ccccc2-3)nc1				1.8%	8.5%				
c1ccc(-c2cc(-c3ccoc3)c3c(n2)-c2ccccc2OC3)cc1	31.1 µM	39.6 µM	6.6 µM	1.9%	10.5%	10 µM	> 50 µM		
c1coc(-c2cc(-c3ccco3)c3c(n2)-c2ccccc2OC3)c1	0.6 µM	1.3 µM	3.4 µM	46.4%	11.6%	0.6 µM	0.9 µM		22.9%
c1ccc(-c2cc(-c3ccco3)c3c(n2)-c2ccccc2OC3)nc1	> 50 µM	> 50 µM	18.6 µM	4.4%	23.4%	3.3 µM	22.9 µM		
COc1cccc2c1C(=O)c1c(O)c3c(c(O)c1C2=O)C[C@@](O)(C(=O)CO)C[C@@H]3O[C@H]1C[C@H](N)[C@H](O)[C@H](C)O1 [DOXORUBICIN]						0.4 µM			
c1ccc(-c2cc(-c3ccccn3)c3c(n2)-c2ccccc2OC3)nc1	23.1 µM	> 50 µM	0.2 µM	0.6%	10.7%	4.7 µM	> 50 µM		
c1ccc(-c2cc(-c3ccco3)nc3c2COc2ccccc2-3)nc1				11.5%	2%				
